Test [1] is described as follows: Inhibition of VanX using D-Ala-D-Ala as substrate preincubated for 30 mins before substrate addition measured after 150 secs by UV-Vis spectrometry. A digest of the protocol: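 The enzyme was recombinant VanX, expressed as an MBP fusion in E. coli BL21(DE3) at 30 °C with 1 mM IPTG induction for 75 min. It was purified on amylose resin, eluted with 20 mM Tris pH 7.6, 10 mM maltose and 200 mM NaCl. Thrombin then cleaved off the MBP, followed by a Q-Sepharose step. IC₅₀ was determined by a previously reported method.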

Test [2] relates to Staphylococcus aureus. Nature of the test: Antibacterial activity against Staphylococcus aureus ATCC 25923 after 24 hrs by macrodilution broth method. Format: functional. Particulars: ATCC 25923, 24 h. The method in brief: (§1)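 CLSI tube macrodilution broth method, with MIC as the read-out. Test strains were S. aureus ATCC 25923 and two clinical MRSA isolates. Cultures of about 10⁸ CFU/ml in Mueller–Hinton medium and phosphonamidate (2 mM stock in ddH₂O) were added in sequence to a vancomycin dilution series from 128 down to 0.125. Tubes were incubated for 24 h at 37 °C.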

The subject of test [3] is Staphylococcus aureus. Briefly: Antibacterial activity against methicillin-resistant Staphylococcus aureus isolate 1 after 24 hrs by macrodilution broth method. Format: functional. Particulars: isolate 1, 24 h. A digest of the protocol: as §1
Test [4] deals with Staphylococcus aureus. Briefly: Antibacterial activity against methicillin-resistant Staphylococcus isolate 2 after 24 hrs by macrodilution broth method. Format: functional. The conditions noted are these: isolate 2, 24 h. The method in brief:
as §1

Test [5] in a line: Partial competitive inhibition of VanX.
Test [6] relates to Staphylococcus aureus. Briefly: Antibacterial activity against Staphylococcus aureus ATCC 25923 after 24 hrs by macrodilution broth method relative to untreated control. Format: functional.

What is called IC50 is the midpoint of a concentration-inhibition curve. Low values mean inhibition by little substance, high ones a need for much substance. In general, MIC refers to the lowest concentration that inhibits growth of the organism. A higher MIC goes with weaker potency. By Ki is commonly meant a measure of affinity in units of concentration, obtained from inhibition or displacement.

≈ marks a conversion by molar mass, not a printed value.

Take `CC(C)C[C@@H](NP(=O)(O)[C@H](C)N)C(=O)O`: in test [1], the IC50 came to 2820 µM. The results for the MIC with Staphylococcus aureus [2], with Staphylococcus aureus [3] and against Staphylococcus aureus [4] were 2 µg/mL (≈ 8.4 µM), 1 µg/mL (≈ 4.2 µM) and 2 µg/mL (≈ 8.4 µM), respectively.
For `C[C@H](N)P(=O)(O)N[C@H](C)C(=O)O`, the inhibition constant Ki in test [5] was found to be 36 µM. In test [1], the IC50 came out at 700 µM. The MIC is 2 µg/mL (≈ 10.2 µM) against Staphylococcus aureus [2], 1 µg/mL (≈ 5.1 µM) against Staphylococcus aureus [3] and 2 µg/mL (≈ 10.2 µM) against Staphylococcus aureus [4].
As for `CC(C)[C@@H](NP(=O)(O)[C@H](C)N)C(=O)O`, it took 1120 µM to reach half-maximal inhibition in test [1] (IC50). Moreover, the MIC in the test with Staphylococcus aureus [2] came to 2 µg/mL (≈ 8.92 µM); in the test on Staphylococcus aureus [3], 1 µg/mL (≈ 4.46 µM); against Staphylococcus aureus [4] it was 2 µg/mL (≈ 8.92 µM).
Regarding `C[C@H](N)P(=O)(O)NCC(=O)O`, the IC50 in test [1] was 390 µM. For the same compound, the MIC in the test with Staphylococcus aureus [2] is 0.25 µg/mL (≈ 1.37 µM); in the test on Staphylococcus aureus [3], 1 µg/mL (≈ 5.49 µM); against Staphylococcus aureus [4], 1 µg/mL (≈ 5.49 µM). Also, in the test with Staphylococcus aureus [6], the “fold change (FC)” value is recorded as 8.
In turn, `C[C@H](N)P(=O)(O)N[C@H](Cc1ccccc1)C(=O)O` displayed an IC50 in test [1] of 4130 µM. In addition, the figures for the MIC in the test on Staphylococcus aureus [2], with Staphylococcus aureus [3] and in the test on Staphylococcus aureus [4] were 2 µg/mL (≈ 7.35 µM), 1 µg/mL (≈ 3.67 µM) and 2 µg/mL (≈ 7.35 µM), respectively.

Source of the values: ChEMBL document CHEMBL1921719, “Synthesis and activity study of phosphonamidate dipeptides as potential inhibitors of VanX” (Bioorg Med Chem Lett, 2011).
